Bioassay records (PubChem BioAssay)
An excerpt weighted towards active compounds, which were near 5.6% of everything screened.
UPR CHOP act: apoptotic UPR (CHOP) activation; activation, % at 10 µM; actives 0.34% (n = 330,000); CHO-CHOP luciferase reporter, luminescence; percent of tunicamycin response over DMSO baseline;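 active = at 10 µM dose, activation of 40% or more, normalized to positive control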;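 note: 100% = tunicamycin at 10 µg/mL and 0% = DMSO alone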
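Dosing – one dose, 10 µM in 0.5% DMSO · System – CHO-CHOP cells, stable luciferase reporter of PERK-eIF2a-CHOP signalling · Input – 500 cells/well · Control set – tunicamycin 10 µg/mL final as positive, DMSO-only wells as negative · Timing – 6 h compound treatment, 37 °C · Measure – % activation vs tunicamycin · Technique – luminescence read with Steady-Glo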
MPTP block: permeability transition pore inhibition | isolated mouse mitochondria, Ca2+ swelling absorbance, 30 min | inhibition, % at 10 µM | actives 1.4% (n = 360,000);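 active = inhibition of 50% or more, scaled per plate between neutral and stimulator controls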;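 note: 0% = DMSO wells given calcium and 100% = 1 mM EGTA wells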
UPR XBP1 act: activators of adaptive arm of unfolded protein response (XBP1); actives 0.33% (n = 330,000); activation, % at 20 µM; CHO-XBP1 luciferase reporter, IRE1-XBP1 UPR activation, luminescence; percent of tunicamycin response, DMSO as zero; AID 463104;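 active = versus positive control, 20 µM dose yields 30% or more activation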;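 note: 100% = tunicamycin at 10 µg/mL and 0% = DMSO only wells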
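Material: CHO-XBP1 cells stably carrying IRE1-XBP1-driven luciferase reporter | Medium: F12 with 10% serum | Compound dosing: 20 µM single concentration, DMSO 1% | Incubation: Overnight seeding at 37 °C, 6 h compound treatment at 37 °C | Detection: Steady-Glo luminescence read | Read-out basis: % activation of reporter signal versus tunicamycin and DMSO controls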
CHOP inh: inhibitors of CHOP induction in ER stress response; inhibition, % at 10 µM; CHO-K1 CHOP-promoter luciferase, tunicamycin-induced, 15-18 h; actives 3.8% (n = 220,000);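 active = compounds that reduced the stress-induced luciferase reporter signal by more than about 70% of percent inhibition, limit read from the data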;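 note: 0% = tunicamycin plus vehicle and 100% = wells without tunicamycin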
aDG glyco up: increases alpha dystroglycan glycosylation; Pro5-aDG cells, alpha-DG glycosylation AlphaScreen (IIH6); 0% Pro5, 100% B10-LARGE cell signal; activation, % at 10 µM; actives 0.22% (n = 360,000);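 active = activation of at least 8% versus controls, or a plate z-score of at least 8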;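 note: Pro5 are CHO cells carrying HIG-tagged alpha-DG that lacks glycosylation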
NR3A LBD binder: modulates the human NR3A ligand-binding domain | NR3A LBD differential scanning fluorimetry, Tm shift; 0% = protein alone, 100% = glycine-bound protein | Tm shift relative to glycine control, % at 25 µM | actives 2.5% (n = 340,000) | AID 1259313;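 active = melting temperature shift of at least 10% of the positive control shift, at one fixed dose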
Active calls of the source: *; / = no result given; ! = not active in a repeat.

SMILES | UPR CHOP act | MPTP block | UPR XBP1 act | CHOP inh | aDG glyco up | NR3A LBD binder
Cc1occc1C(=O)NNC(=O)CN1C(=O)NC2(CCCCC2)C1=O | 0.5 | -0.5 | -0.1 | / | 0.1 | -2.7
CCCCCc1ccc(OCCCC[n+]2ccc(C)cc2)c(CCCCC)c1 | -0.1 | 39.9 | 5.1 | 74.6* | 0.1 | -3.7
O=C(CNC(=O)c1cccc(Cl)c1)N/N=C/c1cccnc1 | 0.2 | 1.7 | -3.7 | -1.5 | 0.1 | 0.3
Cc1nc(NC(=O)/C=C/c2ccc(Cl)cc2Cl)sc1C(=O)N(C)C | -0.4 | 1.9 | -0.4 | 84.6* | 0.0 | 2.3
N#CCC(=O)N/N=C/c1cc([N+](=O)[O-])ccc1N1CCCC1 | 0.3 | -3.1 | 0.6 | -1.8 | -0.5 | -0.8
Cc1cccc(C(=O)Nc2ccc(S(=O)(=O)Nc3nc(C)cc(C)n3)cc2)c1 | 2.3 | 0.3 | -3.4 | / | 0.0 | 12.6*
Cc1ccc2c(-c3csc(N)n3)c[nH]c2c1 | 1.8 | / | 2.5 | / | / | /
COc1cccc(/C=N/NC(=O)C(=O)N/N=C/c2cccc(OC)c2O)c1O | / | 0.8 | / | 37.9 | 0.7 | 1.1
CCC(=O)n1nc(-c2cccnc2)nc1NCc1ccc(OC)cc1 | -0.3 | -0.3 | -1.0 | 35.9 | -0.3 | -1.4
Cc1cccc(NC(=O)Nc2ccc(C#N)cc2)n1 | 6.7 | -0.6 | -2.0 | 77.2* | 0.0 | 1.3
CCCC[C@@H]1C=C(C(=O)O)[C@H](c2ccc(Br)cc2)N1S(=O)(=O)c1ccc(C)cc1 | 1.5 | 1.6 | -0.7 | / | 0.1 | -1.9
O=C(Nc1nc2ccc(Cl)cc2s1)c1ccc(Br)o1 | 4.9 | -3.6 | 2.4 | 74.2* | 0.0 | 8.5
O=C(c1cc(F)c(F)c(F)c1F)N1CCN(C(=O)C2CCCO2)CC1 (centres undefined) | -1.2 | -3.6 | 0.2 | / | -0.1 | -0.9
CCOC(=O)c1c(NC(=O)COC)sc(C)c1C | -3.2 | 3.8 | 4.1 | 16.1 | 0.4 | -0.4
COc1ccc(C)cc1NC(=O)c1ccc(S(=O)(=O)N2CCCCC2)cc1 | -2.3 | -0.7 | -2.0 | / | 0.0 | 0.6
O=C(CSc1ncc(-c2ccc(F)cc2)n1Cc1ccco1)Nc1nccs1 | 1.0 | 2.8 | -1.6 | 17.1 | 1.1 | 1.4
Cc1ccc(N2C(=O)c3ccccc3C2=O)cc1Cl | 6.7 | -0.7 | -0.1 | -57.2 | -0.3 | 11.7*
Cc1cc(=O)[nH]c(SCC(=O)NC2CCCCCC2)n1 | 0.1 | 0.6 | 0.2 | / | -0.1 | 0.4
O=C(COc1ccc2c(c1)CCC2)N1CCN(c2cccc(C(F)(F)F)c2)CC1 | -1.9 | 6.7 | 1.2 | 85.7* | 0.1 | -9.8
CCOC(=O)COc1c(/C=N\O)cc(Cl)cc1OC | -1.0 | 3.0 | -1.0 | 3.1 | -0.2 | -2.5
CCCCn1c(N)c(N(CCOC)C(=O)c2cc(S(=O)(=O)N3CCCCC3)ccc2Cl)c(=O)[nH]c1=O | 1.4 | 0.3 | -4.5 | / | -0.3 | 20.4*
N#CC(Nc1ccccc1)c1ccccc1OCc1ccccc1 (centres undefined) | 0.8 | 1.3 | 0.2 | 88.7* | 2.9 | -16.7
Cc1csc(NC(=O)CCc2c(C)nc3cc(-c4ccc(Cl)cc4)nn3c2C)n1 | -0.6 | 1.1 | 1.8 | 88.5* | 0.0 | 1.8
Cc1cc(NC(=O)c2ccc3c(c2)OCCO3)ccc1NC(=O)c1cc2ccccc2o1 | 4.4 | 0.9 | 3.2 | 23.8 | -0.2 | 14.7*
CCN(CC)CCNC(=O)c1ccc(NC(=O)c2ccccc2-c2ccc(C(F)(F)F)cc2)cc1 | 1.6 | -1.0 | 0.2 | / | 0.6 | -3.7
SMILES | UPR CHOP act | MPTP block | UPR XBP1 act | CHOP inh | aDG glyco up | NR3A LBD binder
COc1ccc(-c2cc(O)cc(O)c2)cc1 | 0.8 | -1.0 | 1.4 | 9.4 | -0.1 | 10.8*
CCC(C)NC(=O)c1ccc([N+](=O)[O-])c(Cl)c1 (centres undefined) | 1.6 | -0.8 | -0.2 | -35.5 | 0.0 | -1.0
O=C(Nc1ccc(C2=CN(Cc3ccccc3)CCC2=O)cc1)OCc1ccccc1 | 0.4 | -1.3 | -2.5 | / | -0.1 | 0.6
COc1ccc(N(C(=O)c2ccco2)C(C(=O)NC2CCCCC2)c2cccs2)cc1OC (centres undefined) | -1.9 | 2.4 | -1.0 | 8.8 | 0.1 | -0.1
CN(C)CCCNCCCNC(=O)c1ccco1 | -1.1 | -0.7 | -1.2 | -4.6 | 0.0 | 11.2*!
Cc1ccc(C(=O)Nc2ccc(S(=O)(=O)N3CCOCC3)cc2)cc1 | 0.7 | -1.2 | -1.8 | 4.5 | 0.1 | 7.5
C/C(=N\NC(=O)c1cccnc1)c1cc2ccccc2o1 | -0.8 | 1.3 | -2.2 | 9.4 | -0.2 | -10.6
COc1ccc(C/C(N)=N/OC(=O)COc2ccccc2C)cc1 | 1.9 | -0.1 | -1.6 | 5.6 | 0.0 | 11.5*
CC(=O)c1ccc(N(CC(=O)NC2CCCC2)C(=O)c2csnn2)cc1 | 1.1 | -1.9 | -5.6 | / | -0.1 | 2.5
CCOC(=O)c1sc(Nc2ccc(Br)cc2)nc1C | 4.0 | 30.4 | 1.2 | 1.6 | 0.1 | 13.9*
O=C(CNc1cccc(Cl)c1)NNC(=S)NCc1ccccc1 | 0.4 | 1.7 | -1.1 | 0.2 | 0.2 | -7.7
O=C(Cn1c(=O)c2cccn2c2ccc(F)cc21)NCCCN1CCN(c2ccccc2F)CC1 | -0.6 | 0.1 | -2.5 | / | -0.1 | 13.4*
Cc1ccc(S(=O)(=O)N2CCN(C(=O)N(C)C)CC2)cc1C | -1.6 | -8.0 | -5.5 | 22.1 | 0.1 | -0.6
O=C1CCc2cc(S(=O)(=O)N3CCN(c4cccc(C(F)(F)F)c4)CC3)ccc2N1 | 0.6 | -0.1 | 1.6 | 87.3* | 0.5 | -5.6
CN(CC(=O)Nc1c(Cl)cccc1Cl)C(=O)CNC(=O)c1sc2ccccc2c1Cl | / | -0.6 | / | / | 0.2 | 18.8*
CC1CC(C)CN(C(=O)c2ccc3c(=O)n(Cc4ccc5c(c4)OCO5)c(=S)[nH]c3c2)C1 (centres undefined) | -0.9 | 24.8 | -1.5 | 95.2* | 0.7 | -4.2
C#CC(=O)N(c1ccc(OC)cc1OC)C(C(=O)NC1CCCC1)c1cccs1 (centres undefined) | -8.1 | -0.7 | -8.5 | 107.5* | -0.5 | -2.4
Cc1ccc(N=N/C(=C\O)C(=O)c2ccncc2)cc1 | 3.4 | -2.1 | 0.0 | 88.6* | -0.3 | 0.9
CCc1nnc(NC(=O)CCc2ccc(C)o2)s1 | 1.1 | -1.9 | -2.5 | 75.3* | -0.1 | 6.7
c1ccc(CN2CCC(Nc3nc(-c4cccs4)nc4ccccc34)CC2)cc1 | 0.6 | 5.7 | 2.9 | 74.9* | -0.4 | 5.1
